In the array DNA melting data of Ke et al. (doi:10.1101/2024.01.08.574731):

Experiments:
[1] = melting temperature; fluorescence melt of hairpins on a sequencing array, two-state fit, raised by 9.35 °C to match UV melts; conditions: sodium 0.088 M
How it was run: (§1)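 On a sequenced MiSeq flow cell, library hairpins with annealed Cy3 and quencher oligos were imaged for Cy3 fluorescence in 2.5 °C steps up to 60 °C, in 50 mM Na-HEPES pH 8.0, 25 mM NaCl. Normalisation used pre-quench Cy3 and control constructs. Bootstrapped two-state fits gave melting temperature and folding enthalpy, combined by inverse variance across four replicates and with fitted temperatures raised by 9.35 °C to match UV melts.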

[2] = folding enthalpy; higher = less favourable; fluorescence melt of hairpins on a sequencing array, two-state fit; conditions: sodium 0.088 M
How it was run: as §1

| Sequence | Tm [1] [°C] | folding enthalpy [2] [kcal/mol] |
| --- | --- | --- |
| GCTAACTCGAAAGAGAGC (((..(((....)))))) | 32 | -16.5 |
| GCTAAGCGAAAGCATTGC ((.(.((....)).).)) | 36.2 | -19.9 |
| GCTAAGCGAAAGCCCAGC (((..((....))..))) | 34.5 | -16.8 |
| GCTAAGCGAAAGCCTAGC ((((.((....)).)))) | 49.1 | -21.9 |
| GCTAAGCGAAAGCGTAGC ((((.((....)).)))) | 61.5 | -20.3 |
| GCTAAGCGAAAGCTAGGC ((..(((....)))..)) | 47.4 | -17.6 |
| GCTAAGCGAAAGCTTTGC ((.((((....)))).)) | 59.5 | -30.6 |
| GCTAAGGGAAACCTTAGC (((((((....))))))) | 59.8 | -40.7 |
| GCTAATGAAAATTAGC ((((((....)))))) | 50 | -31.7 |
| GCTAATGGAAACGTTAGC (((((.(....).))))) | 43.9 | -29.7 |
| GCTACACGAAAGTGAGC (((.(((....)))))) | 49.4 | -19.2 |
| GCTACACGAAAGTGCAGC (((.(((....))).))) | 53.1 | -42.1 |
| GCTACCGCGAAAGCGAGC (((..(((....)))))) | 35.9 | -11.5 |
| GCTACCGGAAACGGTGGC ((.((((....)))).)) | 60 | -33.8 |
| GCTACGCGAAAGCAAAGC (((..((....))..))) | 44.1 | -13.2 |
| GCTACGCGAAAGCATTGC ((.(.((....)).).)) | 38.7 | -12.7 |
| GCTACGCGAAAGCCGAGC (((..((....))..))) | 43.4 | -15.6 |
| GCTACGCGAAAGCCTTGC ((.(.((....)).).)) | 29.6 | -9.85 |
| GCTACGCGAAAGCGCAGC (((.(((....))).))) | 55.7 | -32.5 |
| GCTACGCGAAAGCTGAGC (((..((....))..))) | 46.2 | -15.2 |
| GCTACGCGAAAGCTTGGC ((.(.((....)).).)) | 41.1 | -17.4 |
| GCTACGCGAAAGCTTTGC ((.(.((....)).).)) | 36.7 | -13 |
| GCTACGGAAACGTAGC ((((((....)))))) | 66.5 | -42 |

| Sequence | Tm [1] [°C] | folding enthalpy [2] [kcal/mol] |
| --- | --- | --- |
| GCTACGGGAAACCGCAAC (.(.(((....))).).) | 24.1 | -9.56 |
| GCTACGTCGAAAGACAGC (((..(((....)))))) | 36.4 | -16.2 |
| GCTACTGCGAAAGCAAGC (((..(((....)))))) | 34.7 | -11.4 |
| GCTACTGGAAACAATAGC ((((.((....)).)))) | 31.3 | -18.5 |
| GCTACTGGAAACAGTAAC (.(((((....))))).) | 31.5 | -16 |
| GCTACTGGAAACAGTAGC (((((((....))))))) | 64 | -44.5 |
| GCTACTGGAAACGGTAGC (((((.(....).))))) | 50.2 | -37.5 |
| GCTAGACGAAAGTCAGC (((.(((....)))))) | 54.2 | -23.1 |
| GCTAGAGCGAAAGCTAGC (((..(((....)))))) | 47.4 | -21.7 |
| GCTAGAGGAAACTCTAAC (.(((((....))))).) | 24.8 | -9.45 |
| GCTAGCCGAAAGGCAAGC (((.(((....))).))) | 60 | -27 |
| GCTAGCCGAAAGGCAGC (((.(((....)))))) | 58.1 | -21.7 |
| GCTAGCGAAAGCTAAGC ((((((....))).))) | 54.6 | -22.4 |
| GCTAGCGAAAGCTCGAGC ((((((....)))..))) | 35.6 | -14.6 |
| GCTAGCGAAAGCTGTAGC ((((((....)))..))) | 43.1 | -21.3 |
| GCTAGCTCGAAAGAGAGC (((..(((....)))))) | 30.4 | -12.2 |
| GCTAGGAAACTAGC (((((....))))) | 50.8 | -25.6 |
| GCTAGGCGAAAGCCACGC ((..(((....)))..)) | 41.5 | -14.3 |
| GCTAGGCGAAAGCCCCGC ((..(((....)))..)) | 32.6 | -7.78 |
| GCTAGGCGAAAGCCCGGC ((..(((....)))..)) | 45.6 | -16.9 |
| GCTAGGCGAAAGCCGCGC ((..(((....)))..)) | 62 | -16.9 |
| GCTAGGCGAAAGCCGGGC ((..(((....)))..)) | 60 | -16 |
| GCTAGGCGAAAGCCGTGC ((..(((....)))..)) | 57.7 | -13.9 |

| Sequence | Tm [1] [°C] | folding enthalpy [2] [kcal/mol] |
| --- | --- | --- |
| GCTAGGCGAAAGCCTCGC ((.((((....)))).)) | 58.9 | -17.8 |
| GCTAGGCGAAAGCGAAGC (((..((....))..))) | 35.3 | -15.8 |
| GCTAGGCGAAAGCGTCGC ((.(.((....)).).)) | 40.3 | -14.3 |
| GCTAGGCGAAAGCTTGGC ((.(.((....)).).)) | 45.2 | -20.6 |
| GCTAGGCGAAAGCTTTGC ((.(.((....)).).)) | 42.3 | -17.6 |
| GCTAGGGGAAACCCTGGC ((.((((....)))).)) | 53.4 | -36.9 |
| GCTAGGGGAAACCTTAGC ((((.((....)).)))) | 44.5 | -33.7 |
| GCTAGGGGAAACTCTGGC ((.((.(....).)).)) | 32.9 | -23.9 |
| GCTAGGTCGAAAGACAGC (((..(((....)))))) | 39.6 | -18.1 |
| GCTAGTCGAAAGACCAGC (((.(((....))).))) | 47.3 | -26.6 |
| GCTAGTGCGAAAGCAAGC (((..(((....)))))) | 39 | -12.3 |
| GCTAGTGGAAACATTAGC ((((.((....)).)))) | 42.7 | -28.3 |
| GCTATACCGAAAGGTAGC (((..(((....)))))) | 40 | -17 |
| GCTATACGAAAGTAAGC (((.(((....)))))) | 40.6 | -22.3 |
| GCTATAGCGAAAGCTAGC (((..(((....)))))) | 44.6 | -18 |
| GCTATAGGAAACTATGGC ((.((((....)))).)) | 41.7 | -28.6 |
| GCTATCACGAAAGTGAGC (((..(((....)))))) | 36.1 | -14.1 |
| GCTATCCGAAAGGAAAGC (((.(((....))).))) | 49 | -31.4 |
| GCTATCGAAAGATAGAGC ((((((....)))..))) | 42.7 | -23.4 |
| GCTATCGAAAGATCAAGC ((((((....)))..))) | 30.8 | -18.3 |
| GCTATCGAAAGATGGAGC ((((((....)))..))) | 33.6 | -15.9 |
| GCTATCGAAAGATTCAGC ((((((....)))..))) | 29.6 | -11.6 |
| GCTATGCCGAAAGGCAGC (((..(((....)))))) | 40.2 | -12.1 |

| Sequence | Tm [1] [°C] | folding enthalpy [2] [kcal/mol] |
| --- | --- | --- |
| GCTATGCGAAAGCAAAGC (((.(((....))).))) | 51.6 | -36 |
| GCTATGCGAAAGCACAGC (((.(((....))).))) | 48.7 | -39.7 |
| GCTATGCGAAAGCATCGC ((.((((....)))).)) | 55.3 | -22.5 |
| GCTATGCGAAAGCCTTGC ((.(.((....)).).)) | 30 | -12.7 |
| GCTATGCGAAAGCGCAGC (((..((....))..))) | 36.8 | -18 |
| GCTATGGCGAAAGCCAGC (((..(((....)))))) | 42.6 | -11.2 |
| GCTATGGGAAACCATAAC (.(((((....))))).) | 28.7 | -12.8 |
| GCTATGGGAAACCGTAGC ((((.((....)).)))) | 51.9 | -44.1 |
| GCTATGGGAAACTGTAGC ((((..(....)..)))) | 36 | -25.2 |
| GCTATTGAAAAATAGC ((((((....)))))) | 49.5 | -31.2 |
| GCTATTGCGAAAGCAAGC (((..(((....)))))) | 42.2 | -10.2 |
| GCTCAACCGAAAGGTAGC (((..(((....)))))) | 39.4 | -18.4 |
| GCTCAACGAAAGTTCAGC (((.(((....))).))) | 37.6 | -23.6 |
| GCTCAAGGAAACTTGAGC (((((((....))))))) | 64.4 | -46.3 |
| GCTCAAGGAAACTTGGGC ((.((((....)))).)) | 50 | -37.4 |
| GCTCACCGAAAGGTCAGC (((.(((....))).))) | 44.2 | -26.3 |
| GCTCACCGAAAGGTTAGC (((.(((....))).))) | 49.9 | -31 |
| GCTCACGAAAGTGAGAGC ((((((....)))..))) | 59 | -13.7 |
| GCTCACGAAAGTGCAAGC ((((((....)))..))) | 39.4 | -17.4 |
| GCTCACGAAAGTGCCAGC ((((((....)))..))) | 33.5 | -13.1 |
| GCTCACGAAAGTGCGAGC ((((((....)))..))) | 38.7 | -19.8 |
| GCTCACGAAAGTGGAGC ((((((....))).))) | 59 | -27.5 |
